Common to all, as to type: functional
The species entered for assay [1] is Mus musculus. Description: Evaluated for prevention of amphetamine aggregation toxicity in mice,.
For assay [2], the system named is Mus musculus. Description: Inhibition of tetrabenazine-induced ptosis (TBZ) in mice by peroral administration. To be noted: po. In a few lines:
(§1)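 Mice dosed with the compound and scored for prevention of tetrabenazine-induced ptosis. ED₅₀ was derived by linear regression analysis and reported with 95% confidence limits.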

In the next assay the test system is Rattus norvegicus. As to the kind of experiment: Compound, administered intraperitoneally and was evaluated for potentiation of the 5-hydroxytryptophan-induced behavioral syndrome in pargyline pretreated rats. To be noted: ip.
Assay [3] is filed under the species Mus musculus. As to the kind of experiment: Inhibition of pentylenetetrazole (PTZ)-induced lethality in mice.
Assay [4] relates to Mus musculus. Description: Compound, administered intraperitoneally and was evaluated for inhibition of pentylenetetrazole (PTZ)-induced lethality in mice. The following applies: ip.
The subject of assay [5] is Mus musculus. Description: Compound, administered perorally and was evaluated for prevention of amphetamine aggregation toxicity in mice. To be noted: po.
The subject of assay [6] is Mus musculus. As to the kind of experiment: Evaluated for antidepressant activity by inhibition of tetrabenazine-induced ptosis (TBZ) in mice by ip administration. In a few lines: as §1

SMILES strings stand for the structures.

As a reminder, the ED50 is the midpoint of the dose-response relation. Take `CCC1=Nc2ccccc2CC(c2ccccc2)N1C` (centres undefined): the ED50 in the assay listed under Mus musculus [1] is > 20 mg/kg; with Mus musculus [2] it was 1.6 mg/kg; in the assay on Rattus norvegicus, > 10 mg/kg; in the assay filed under Mus musculus [3] (Mus musculus, read-out: ED50), > 40 mg/kg.

On to `COc1ccc(C2Cc3ccccc3N=C(C)N2C)cc1` (centres undefined), for which the ED50 is > 40 mg/kg in the assay on Mus musculus [4], 19.8 mg/kg in the assay on Mus musculus [2] and > 20 mg/kg in the assay with Mus musculus [5].

In the case of `CC1=Nc2ccccc2CC(c2ccccc2Cl)N1C` (centres undefined), the ED50 in the assay on Mus musculus [6] was > 5 mg/kg; in the assay filed under Mus musculus [1], > 20 mg/kg; in the assay filed under Mus musculus [3] (Mus musculus, read-out: ED50), > 40 mg/kg.

In the case of `CC1=Nc2ccccc2CC(c2ccccc2C)N1C` (centres undefined), the ED50 was > 20 mg/kg in the assay filed under Mus musculus [1]; 5.5 mg/kg in the assay on Mus musculus [2]; > 40 mg/kg in the assay filed under Mus musculus [3] (Mus musculus, read-out: ED50).

For the compound `CCC1=Nc2ccc(Cl)cc2CC(c2ccccc2)N1C` (centres undefined), the ED50 in the assay on Mus musculus [6] was ~20 mg/kg; in the assay filed under Mus musculus [3], >40 mg/kg; in the assay filed under Mus musculus [3] (Mus musculus, read-out: ED50) it was > 20 mg/kg.

In the case of `CCC1=Nc2ccc(Cl)cc2CC(c2ccccc2F)N1C` (centres undefined), the ED50 with Mus musculus [6] was > 20 mg/kg; in the assay filed under Mus musculus [3] it was >20 mg/kg; in the assay listed under Mus musculus [3] (Mus musculus, read-out: ED50), > 40 mg/kg.

Take `CC1=Nc2ccccc2CC(c2ccc(Cl)cc2)N1C` (centres undefined): the ED50 in the assay listed under Mus musculus [1] is > 20 mg/kg; in the assay on Mus musculus [2], 0.52 mg/kg; in the assay on Rattus norvegicus it was > 10 mg/kg; in the assay listed under Mus musculus [3] (Mus musculus, read-out: ED50), > 40 mg/kg.

The compound `CCC1=Nc2ccccc2CC(c2ccc(F)cc2)N1C` (centres undefined) displayed a 50% effective dose (ED50) in the assay on Mus musculus [2] of 8.4 mg/kg.

On to `CC1=Nc2ccc(Cl)cc2CC(c2ccccc2)N1C` (centres undefined), for which the ED50 in the assay with Mus musculus [6] was ≥ 20 mg/kg; in the assay filed under Mus musculus [1] it was > 20 mg/kg; in the assay listed under Mus musculus [3] (Mus musculus, read-out: ED50), > 40 mg/kg.

In the case of `CC1=Nc2ccc(Cl)cc2CC(c2ccccc2F)N1C` (centres undefined), the ED50 in the assay with Mus musculus [6] was > 20 mg/kg; in the assay listed under Mus musculus [1], > 20 mg/kg; in the assay filed under Mus musculus [3] (Mus musculus, read-out: ED50) it was > 40 mg/kg.

Regarding `CCC1=Nc2ccccc2CC(c2ccc(OC)c(OC)c2)N1C` (centres undefined), the ED50 was 8.2 mg/kg in the assay with Mus musculus [6], > 40 mg/kg with Mus musculus [4] and > 20 mg/kg in the assay with Mus musculus [5].

`COc1ccc(C2Cc3ccccc3N=C(C)N2C)cc1OC` (centres undefined): the ED50 in the assay on Mus musculus [4] was > 40 mg/kg; in the assay with Mus musculus [2] it was 5 mg/kg; in the assay with Mus musculus [5], > 20 mg/kg.

On to `CCC1=Nc2ccccc2CC(c2ccccc2F)N1C` (centres undefined), for which the ED50 in the assay listed under Mus musculus [1] was > 20 mg/kg; in the assay with Mus musculus [2], 7 mg/kg; in the assay filed under Mus musculus [3] (Mus musculus, read-out: ED50) it was > 40 mg/kg.

Consider `CC1=Nc2ccccc2CC(c2ccc(F)cc2)N1C` (centres undefined), for which the ED50 was > 20 mg/kg in the assay listed under Mus musculus [1]; 3.6 mg/kg in the assay with Mus musculus [2]; > 10 mg/kg in the assay on Rattus norvegicus; > 40 mg/kg in the assay listed under Mus musculus [3] (Mus musculus, read-out: ED50).

Turning to `CCC1=Nc2ccccc2CC(c2ccc(OC)cc2)N1C` (centres undefined), the ED50 was > 40 mg/kg in the assay on Mus musculus [4], 2.8 mg/kg with Mus musculus [2] and > 20 mg/kg in the assay with Mus musculus [5].

In the case of `CCC1=Nc2ccccc2CC(c2ccccc2Cl)N1C` (centres undefined), the ED50 with Mus musculus [2] is 4.1 mg/kg.

Take `CCC1=Nc2ccccc2CC(c2ccc(Cl)cc2)N1C` (centres undefined): the 50% effective dose (ED50) was < 5 mg/kg in the assay with Mus musculus [6] and > 20 mg/kg in the assay listed under Mus musculus [3] (Mus musculus, read-out: ED50).

Turning to `CC1=Nc2ccccc2CC(c2ccc(C)cc2)N1C` (centres undefined), the ED50 in the assay listed under Mus musculus [1] was > 20 mg/kg; in the assay with Mus musculus [2], 5.2 mg/kg; in the assay on Rattus norvegicus it was > 10 mg/kg; in the assay filed under Mus musculus [3] (Mus musculus, read-out: ED50) it was > 40 mg/kg.

With `CCC1=Nc2ccccc2CC(c2ccccc2C)N1C` (centres undefined), the ED50 with Mus musculus [2] is 3.1 mg/kg; in the assay filed under Mus musculus [3], >20 mg/kg; in the assay filed under Mus musculus [3] (Mus musculus, read-out: ED50), > 40 mg/kg.

As for `CC1=Nc2ccccc2CC(c2ccccc2F)N1C` (centres undefined), the ED50 in the assay listed under Mus musculus [1] is > 20 mg/kg; in the assay with Mus musculus [2], 7.6 mg/kg; in the assay on Rattus norvegicus, > 10 mg/kg; in the assay listed under Mus musculus [3] (Mus musculus, read-out: ED50), > 40 mg/kg.

Take `CCC1=Nc2ccccc2CC(c2ccc(C)cc2)N1C` (centres undefined): the ED50 was > 20 mg/kg in the assay listed under Mus musculus [1]; 6.1 mg/kg in the assay on Mus musculus [2]; > 10 mg/kg with Rattus norvegicus; > 40 mg/kg in the assay listed under Mus musculus [3] (Mus musculus, read-out: ED50).

For `CN(C)CCC=C1c2ccccc2CCc2ccccc21` [AMITRIPTYLINE], the median effective dose (ED50) in the assay on Mus musculus [2] is 1.9 mg/kg.

For `CC1=Nc2ccccc2CC(c2ccccc2)N1C` (centres undefined) [DAZEPINIL], the median effective dose (ED50) was > 20 mg/kg in the assay listed under Mus musculus [1]; 2.1 mg/kg in the assay with Mus musculus [2]; > 10 mg/kg in the assay with Rattus norvegicus; > 40 mg/kg in the assay filed under Mus musculus [3] (Mus musculus, read-out: ED50).
